# In the library only some 3.7% were active in any assay of this set; here they are far more common.
# NPY Y1 blocker – blocks the human neuropeptide Y Y1 receptor; AID 1040; 200,000 compounds, 1% hits; HEK293-CNG Y1 cells, membrane potential fluorescence; NPY at EC95, then isoproterenol; inhibition, % at 3.6 µM;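 active = inhibition above the campaign mean inhibition of all tested compounds plus 3 SD, cut at about 20% in these data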;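 also: 0% = DMSO wells given NPY plus isoproterenol and 100% = isoproterenol alone without NPY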
# Target sequence (P25929 whole entry, looked up): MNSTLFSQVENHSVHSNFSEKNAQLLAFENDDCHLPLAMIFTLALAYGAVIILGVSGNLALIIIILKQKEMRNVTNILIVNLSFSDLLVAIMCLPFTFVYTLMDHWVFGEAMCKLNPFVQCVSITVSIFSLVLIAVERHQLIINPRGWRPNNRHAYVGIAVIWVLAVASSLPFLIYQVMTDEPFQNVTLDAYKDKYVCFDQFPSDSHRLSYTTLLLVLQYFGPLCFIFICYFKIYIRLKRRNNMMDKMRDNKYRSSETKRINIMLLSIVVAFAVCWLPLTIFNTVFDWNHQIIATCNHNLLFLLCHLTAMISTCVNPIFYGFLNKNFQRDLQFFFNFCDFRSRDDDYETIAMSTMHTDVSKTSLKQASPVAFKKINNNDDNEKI
#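 System: HEK293 cells with Y1 receptor plus CNG channel / Probe or stimulus: NPY 25 nM then isoproterenol 1 µM plus Ro 20-1724 25 µM / Compound: one concentration, 3.6 µM, in 0.4% DMSO / Schedule: compound incubation 1 h at room temperature, readout 45 min post-stimulation / Measured by: membrane potential fluorescence / Read-out: % inhibition of NPY effect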
# NPY1 pot ag – human NPY-Y1 potentiation or agonism, primary screen; P25929; activation, % at 3.6 µM; 220,000 compounds, 0.37% hits; NPY-Y1 expressing cells, potentiator/agonist activation; in the data active = activation above about 33%, passing the limit was not always enough;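 also: cells stimulated with NPY at EC10 then isoproterenol at EC100; 0% = low agonist plus stimulus and 100% = saturating agonist plus stimulus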
# Furin inhibitor – blocks human furin protease activity | P09958 | purified furin, fluorogenic substrate cleavage | inhibition, % at 20 µM or 30 µM | 220,000 compounds, 0.061% hits | AID 463115; in the data active = inhibition above about 25%
# NPY Y2 blocker – antagonists of human neuropeptide Y receptor Y2; P49146; NPY-Y2 expressing cells, antagonist mode; inhibition, % at 2.7 µM; 140,000 compounds, 0.99% hits; AID 793; in the data active = inhibition above about 17%;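 also: 0% = vehicle with agonist challenge and 100% = reference antagonist with challenge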
# Cl transport mod – KCC2 (human) Cl- transport modulation; Q9H2X9; KCC2 cells, thallium flux FluoZin-2 fluorescence; B-score of Tl+ flux slope (higher = more flux/activation; lower = inhibition) at 10 µM; 190,000 compounds, 2.2% hits;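 active = thallium flux slope and its plate-corrected score both differing from the plate sample mean at a set confidence after two filtering rounds, in either direction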;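 also: slope of fluorescence scaled to starting intensity during 10 to 20 s after thallium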
# NPY2 pot ag – potentiates or activates human NPY-Y2 receptor; P49146; activation, % at 3.6 µM; cells expressing NPY-Y2, potentiator/agonist read-out; 220,000 compounds, 0.45% hits; in the data active = activation above about 27%;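 also: cells stimulated with NPY near EC25 plus isoproterenol at EC100; 0% = vehicle plus submaximal agonist and 100% = vehicle plus saturating agonist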
# * = called active by the depositor; i = inactive; · = no result shown.
SMILES,NPY Y1 blocker,NPY1 pot ag,Furin inhibitor,NPY Y2 blocker,Cl transport mod,NPY2 pot ag
O=C(Nc1cccc(Cn2cccn2)c1)c1cc2c(s1)CCCC2,6.1,-15.0,25.7*,6.0,-1.27,-7.6
CNc1nc(-c2ccc3c(c2)CCN3C(=O)c2ccccc2F)c(C)s1,-2.5,8.6,-12.8,·,-0.15,0.0
Cc1ccc(/C=N/n2c(-c3cccs3)n[nH]c2=S)cc1,9.0,-6.2,-15.7,-0.7,30.3*,-5.0
CCc1ccc2c(c1)c(N=NC1=NC(=O)CS1)c(O)n2C,-5.2,10.5,2.0,-1.5,9.41*,3.2
CC(=O)Nc1ccc(S(=O)(=O)NC2=C(N3CCN(Cc4ccccc4)CC3)C(=O)c3ccccc3C2=O)cc1,-12.1,5.0,-22.0,-7.1,-0.869,4.2
CCn1c(SCC(=O)Nc2cc(F)ccc2C)nnc1-c1ccccc1O,6.3,-3.4,32.2*,0.1,-0.889,5.6
N#C/C(=C\c1ccc(F)c(Cl)c1)S(=O)(=O)c1ccccn1,·,5.4,-18.1,·,-0.153,-0.6
Cc1cccc(C)c1NC(=O)CS(=O)CC(=O)NCC1OCCc2ccccc21 (configuration not stated),-1.1,12.6,-17.0,·,0.164,4.7
CCC(Sc1ncccc1C(=O)O)C(=O)N1CCCC1 (configuration not stated),3.9,3.0,28.4*,1.0,·,15.7
Cc1cncn1CCc1nc2c3ccccc3nc(SCC(=O)Nc3cccc(Cl)c3)n2n1,48.9*,-107.2,-4.8,32.9*,-0.0426,-25.6
CCc1ccc(C(C(=O)NC(C)(C)CC)N(Cc2ccco2)C(=O)Cn2nnc3ccccc32)cc1 (configuration not stated),54.5*,-117.4,-20.9,51.4*,-0.494,-149.5
CCCn1c(SCC(=O)N2CCN(c3ccccc3)CC2)nc2ccccc2c1=O,21.5*,-28.3,-15.6,19.4*,-0.0103,-22.6
O=S(=O)(c1ccccc1Br)N1CCC(O)(c2cccnc2)CC1,1.9,7.0,-24.6,·,0.0804,7.1
CCCc1cc(-c2n[nH]c(=S)n2CC(C)C)cs1,4.3,-23.1,1.5,9.4,15.6*,-6.4
C=CCn1c(=S)[nH]c2scc(-c3cccs3)c2c1=O,4.2,-16.8,-17.2,·,88.8*,-1.7
CCCCn1c(-c2csc(C(C)C)c2)n[nH]c1=S,5.5,11.6,-27.2,6.4,20.5*,5.3
Cc1ccc(CSc2ncnc3c2cnn3-c2ccc(C)cc2)cc1,1.7,-5.8,-11.8,0.4,15.7*,-5.6
Cc1ccccc1NC(=S)NNC(=O)c1csc2c1CCC(C)C2 (configuration not stated),0.9,-1.2,-10.0,5.0,94.3*,-9.8
Cc1cc(Cl)ccc1OCCCC(=O)N1CCOCC1,-0.3,-11.1,28.8*,1.7,0.168,8.0
COc1cc(/C=C2\C(=O)ON=C2c2ccccc2)cc(Cl)c1O,-3.6,-1.8,-31.0,·,-5.3*,-4.2
Cc1ccc(-c2n[nH]c(=S)n2C)cc1,-0.9,1.5,4.6,-0.7,·,-14.0
C/C(=N\NC(=O)CNc1cccc(C)c1)c1ccc(Br)s1,5.1,12.1,-11.8,0.7,0.0768,-5.7
Cc1cccc2nc(-c3cccnc3)c(Nc3ccccc3)n12,-5.3,14.5,-15.7,·,-0.93,13.4
COc1cc(N/C(N)=N/c2nc(C)cc(C)n2)c(OC)cc1Cl,6.7,-8.3,-24.1,·,0.546,-6.2
Oc1oc(-c2cccc3ccccc23)nc1/C=N/c1nccs1,0.3,-30.0,3.7,4.3,23.9*,-23.4
SMILES,NPY Y1 blocker,NPY1 pot ag,Furin inhibitor,NPY Y2 blocker,Cl transport mod,NPY2 pot ag
CC(C)C(=O)N1CCN(c2ccccc2NC(=O)Cc2ccc(Cl)cc2)CC1,43.5*,-6.2,-21.7,20.4*,-1.77,-6.3
O=C(Nc1cccc(NS(=O)(=O)c2ccc(S(=O)(=O)NC3CC3)cc2)c1)c1ccccn1,0.1,-6.1,-22.2,-0.8,-1.84,-1.0
O=C(COC(=O)CCSc1ccc(Cl)cc1)NCc1ccc(Cl)cc1,10.9,-33.4,-13.8,8.8,2.04,-25.1
N#CC1=C(N)NC(SCc2ccc(Br)cc2)=C(C#N)C12CCCCC2,-0.6,18.9,30.6*,-4.0,-1.3,19.1
CCCCC(c1nnnn1C1CCCC1)N1CCN(C2CCCCC2)CC1 (configuration not stated),36.7*,-30.8,-12.8,26.0*,0.628,-13.9
C=CCOc1ccc2ccccc2c1CNCCCN1CCOCC1,20.8*,-19.5,2.5,20.1*,0.0379,-18.4
CCCn1c(SCC(=O)Nc2ccccc2C(=O)OC)nc2c1c(=O)n(C)c(=O)n2C,-1.8,3.3,-13.6,2.8,-0.687,0.1
CCOc1ccc(/C=C/[N+](=O)[O-])c2ccccc12,32.1*,-14.6,-11.5,27.4*,0.0176,-10.7
COc1ccc(C)cc1NC(=O)COC(=O)C1CCN(C(=O)c2ccc(Cl)cc2)CC1,-5.1,86.2*,1.3,·,-1.56,89.6*
Fc1cccc2sc(Nc3nc4ccccc4s3)nc12,-2.5,-34.0,-24.6,0.7,11.7*,5.3
CN(C)c1ccc(C(=O)NNC(=O)c2ccc(Cl)cc2)cc1,·,18.6,-7.6,·,-1.31,15.9
N#CC1=C(N)SC(N)=C(C#N)C1c1ccc(C(F)(F)F)cc1,-5.3,4.8,-15.6,3.5,0.93,2.8
Cc1nn(-c2ccccc2)c2nc(C(F)(F)F)[nH]c(=O)c12,-0.8,-2.5,-13.9,3.4,-0.468,-26.1
O=C(CCC(=O)c1ccccc1)NCCc1c[nH]c2ccccc12,-0.5,3.1,-18.9,7.0,-0.229,0.4
C/C(=N/NC(=O)c1cc(C)[nH]n1)c1ccco1,·,3.5,-17.4,·,0.0753,1.5
O=C(COc1ccccc1)NC(=S)N1CCc2ccccc21,2.4,-6.0,-4.6,3.1,56.5*,-4.7
Brc1ccc(Cn2c(-c3ccc(Br)o3)nc3ccccc32)o1,29.3*,-21.0,-9.3,28.8*,i,-25.6
Cc1cc(C)nc(N2CCCC(C(=O)Nc3ccc4c(c3)OCO4)C2)n1 (configuration not stated),9.8,-14.8,-13.9,2.6,-0.968,-20.6
CC12CCC(C(=O)NCc3cccnc3)(OC1=O)C2(C)C (configuration not stated),4.0,-3.2,-5.7,2.5,·,-20.1
O=C(Nc1nnc(-c2ccncc2)o1)c1cccc(N2C(=O)CCC2=O)c1,2.1,25.4,-26.6,·,-0.617,12.1
O=C(OCc1ccc(Cl)cc1Cl)c1ccncc1,1.2,-14.8,-6.8,10.6,-0.858,-2.2
Cc1ccc2nc(-c3ccc(NC(=S)NC(=O)C(C)C)cc3)sc2c1,-1.5,50.7*,-18.3,-0.8,-0.158,13.4
C/C(=N\N=c1/scc(C)n1Cc1ccco1)c1cccc([N+](=O)[O-])c1,-4.1,-27.6,-12.1,5.8,0.185,-3.5

# Screening results (PubChem)
